From ChEMBL document CHEMBL1629467, “Design and synthesis of novel tetrahydro-2H-Pyrano[3,2-c]pyridazin-3(6H)-one derivatives as potential anticancer agents” (Eur J Med Chem, 2010)

Assays:
[1] = test system: HCT-116; assay: Growth inhibition of human HCT116 cells after 48 hrs by sulforhodamine B assay; type: functional, cell-based; details: HCT-116, 48 h
Outline: (§1)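 Cells were grown in RPMI-1640 with 10% FBS, penicillin, streptomycin and amphotericin B at 37 °C in 5% CO2, then treated for 48 h in triplicate wells. They were fixed with cold 50% TCA for 1 h at 4 °C, stained with 0.4% SRB in 1% acetic acid for 10 min at RT, and dissolved in 10 mM Tris (pH 10.5) before reading A570. Percent inhibition was calculated against untreated cells after blank subtraction. IC50 is the concentration giving a 50% reduction in net protein increase, reported as mean ± SEM from ≥3 independent runs.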

[2] = test system: SK-N-SH; assay: Growth inhibition of human SK-N-SH cells after 48 hrs by sulforhodamine B assay; type: functional, cell-based; outline: as §1
[3] = test system: SK-BR-3; assay: Growth inhibition of human SK-BR-3 cells after 48 hrs by sulforhodamine B assay; type: functional, cell-based; details: SK-BR-3, 48 h; outline: as §1
[4] = test system: DU-145; assay: Growth inhibition of human DU145 cells after 48 hrs by sulforhodamine B assay; type: functional, cell-based; details: DU-145, 48 h; outline: as §1
[5] = test system: A549; assay: Growth inhibition of human A549 cells after 48 hrs by sulforhodamine B assay; type: functional, cell-based; details: A549, 48 h; outline: as §1
[6] = test system: SK-BR-3; assay: Selectivity ratio of IC50 for human SK-BR-3 cells to IC50 for human A549 cells; type: functional
[7] = test system: SK-BR-3; assay: Selectivity ratio of IC50 for human SK-BR-3 cells to IC50 for human HCT116 cells; type: functional
[8] = test system: SK-N-SH; assay: Selectivity ratio of IC50 for human SK-BR-3 cells to IC50 for human SK-N-SH cells; type: functional
[9] = test system: SK-BR-3; assay: Selectivity ratio of IC50 for human SK-BR-3 cells to IC50 for human DU145 cells; type: functional
[10] = Growth inhibition of human MCF10A cells after 48 hrs by sulforhodamine B assay; type: cell-based; details: MCF-10A; outline: as §1
[11] = test system: SK-BR-3; assay: Selectivity for human SK-BR-3 cells over human MCF10A cells
[12] = Cytotoxicity against human MCF10A cells at 0.1 uM after 72 hrs by MTT assay; type: cell-based; details: mcf-10a
Outline: (§2)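 Cells were plated in 96-well plates with medium and treated after 24 h with five test concentrations, each in triplicate, for 72 h. They were then washed with PBS, and fresh medium plus MTT (stock 3 mg/mL in PBS) was added for 4 h at 37 °C. Formazan was dissolved in DMSO for 30 min, absorbance was read, and the data were converted to % cell viability.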

[13] = Cytotoxicity against human MCF10A cells at 0.3 uM after 72 hrs by MTT assay; type: cell-based; details: mcf-10a; outline: as §2
[14] = Cytotoxicity against human MCF10A cells at 1 uM after 72 hrs by MTT assay; type: cell-based; details: mcf-10a; outline: as §2
[15] = Cytotoxicity against human MCF10A cells at 3 uM after 72 hrs by MTT assay; type: cell-based; details: mcf-10a; outline: as §2
[16] = Cytotoxicity against human MCF10A cells at 10 uM after 72 hrs by MTT assay; type: cell-based; details: mcf-10a; outline: as §2

Structure (SMILES) | IC50 [1] [µM] | IC50 [2] [µM] | IC50 [3] [µM] | IC50 [4] [µM] | IC50 [5] [µM] | Selectivity ratio [6] | Selectivity ratio [7] | Selectivity ratio [8] | Selectivity ratio [9] | IC50 [10] [µM] | Ratio [11] | Selectivity ratio [11] | Activity [12] | Activity [13] | Activity [14] | Activity [15] | Activity [16]
CO[C@@H]1CC=C2NN(c3ccc(Cl)cc3)C(=O)C[C@]2(C)O1 | 35.7 | 31.7 | 28.7 | 24.2 | 25.5 | – | – | – | – | – | – | – | – | – | – | – | –
CO[C@@H]1CC=C2NN(c3ccc(C)cc3)C(=O)C[C@]2(C)O1 | 28.7 | 25.3 | 29.7 | 23.2 | 21.5 | – | – | – | – | – | – | – | – | – | – | – | –
COc1cc(OC)cc(N2NC3=CC[C@@H](OC)O[C@@]3(C)CC2=O)c1 | 24.3 | 23.7 | 5.7 | 22.2 | 6.15 | 5 | – | – | – | – | – | – | – | – | – | – | –
CO[C@@H]1CC=C2NN(c3cc4ccccc4[nH]3)C(=O)C[C@]2(C)O1 | 18.3 | 19.5 | 4.1 | 14.4 | 3.92 | 5 | – | – | – | – | – | – | – | – | – | – | –
CO[C@@H]1CC=C2NN(c3cc(Cl)cc(Cl)c3)C(=O)C[C@]2(C)O1 | 19.4 | 20.2 | 18.8 | 21.3 | 17.5 | – | – | – | – | – | – | – | – | – | – | – | –
CO[C@@H]1CC=C2NN(c3cccnc3)C(=O)C[C@]2(C)O1 | 17.1 | 19 | 15.2 | 16.4 | 14.3 | – | – | – | – | – | – | – | – | – | – | – | –
CO[C@@H]1CC=C2NN(c3cncnc3)C(=O)C[C@]2(C)O1 | 15.1 | 16.6 | 3.4 | 17.1 | 4.1 | 5 | – | – | – | – | – | – | – | – | – | – | –
COc1cc(OC)cc(N2NC3=CC[C@@H](OC)O[C@@]3(c3ccccc3)CC2=O)c1 | 18.1 | 19.5 | 1.2 | 18.3 | 17.2 | – | – | – | – | – | – | – | – | – | – | – | –
CO[C@@H]1CC=C2NN(c3cc(F)cc(Cl)c3)C(=O)C[C@]2(c2ccccc2)O1 | 16.2 | 17.4 | 17.6 | 16.1 | 14.1 | – | – | – | – | – | – | – | – | – | – | – | –
CO[C@@H]1CC=C2NN(c3ccc(C)cc3)C(=O)C[C@]2(c2ccccc2)O1 | 10.5 | 11.1 | 9.2 | 11.2 | 8.11 | – | – | – | – | – | – | – | – | – | – | – | –
COc1ccc(N2NC3=CC[C@@H](OC)O[C@@]3(c3ccccc3)CC2=O)cc1 | 11.3 | 10.4 | 8.4 | 10.1 | 7.1 | – | – | – | – | – | – | – | – | – | – | – | –
CO[C@@H]1CC=C2NN(c3cncnc3)C(=O)C[C@]2(c2ccccc2)O1 | 9.13 | 8.2 | 5.3 | 7.33 | 5.2 | – | – | – | – | – | – | – | – | – | – | – | –
CO[C@@H]1CC=C2NN(c3cc4ccccc4[nH]3)C(=O)C[C@]2(c2ccccc2)O1 | 8.2 | 9.1 | 0.53 | 7.9 | 8.67 | 20 | 20 | 20 | 20 | > 38 | – | – | – | – | – | – | –
CO[C@@H]1CC=C2NN(c3cc(Cl)cc(Cl)c3)C(=O)C[C@]2(c2ccncc2)O1 | 9.1 | 8.3 | 5.5 | 7.6 | 7.5 | – | – | – | – | – | – | – | – | – | – | – | –
CO[C@@H]1CC=C2NN(c3ccc(C)cc3)C(=O)C[C@]2(c2ccncc2)O1 | 7.4 | 8.1 | 6.2 | 7.1 | 5.9 | – | – | – | – | – | – | – | – | – | – | – | –
COc1cc(OC)cc(N2NC3=CC[C@@H](OC)O[C@@]3(c3ccncc3)CC2=O)c1 | 6.5 | 6.4 | 0.21 | 5.9 | 6.22 | 30 | 30 | 30 | 30 | > 51 | 290 | 290 | Non-toxic | Non-toxic | Non-toxic | Non-toxic | Non-toxic
CO[C@@H]1CC=C2NN(c3cc4ccccc4[nH]3)C(=O)C[C@]2(c2ccncc2)O1 | 4.35 | 3.9 | 0.15 | 4.1 | 4.05 | 30 | 30 | 30 | 30 | > 55 | 290 | 290 | Non-toxic | Non-toxic | Non-toxic | Non-toxic | Non-toxic
